Data taken from the EternaBench riboswitch data.

Test system: MS2 coat protein
Experiment: apparent Kd, MS2 coat protein; higher = weaker binding; RNA-MaP array; FMN 200 µM where present
In short: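 Green signal from SNAP-549-labelled MS2 coat protein was normalised to red-channel RNA signal and to the median Fmax of control clusters. The protein was titrated from 0.7 or 1.5 nM, doubling to 3 µM, without and then with constant ligand, over designs transcribed by stalled E. coli RNA polymerase on Illumina sequencing-chip clusters, in 100 mM Tris-HCl pH 7.5, 80 mM KCl, 4 mM MgCl2, BSA, DTT, yeast tRNA and Tween-20. The apparent Kd is the median of filtered per-cluster binding-curve fits.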

[1] = designed as: ON switch for flavin mononucleotide, no ligand
[2] = ligand present: flavin mononucleotide, designed as: ON switch for flavin mononucleotide
[3] = designed as: OFF switch for flavin mononucleotide, no ligand
[4] = ligand present: flavin mononucleotide, designed as: OFF switch for flavin mononucleotide

Sequence | apparent Kd [1] [nM] | apparent Kd [2] [nM] | apparent Kd [3] [nM] | apparent Kd [4] [nM]
AUAUAACAUGAGGAUCACCCAUGUCACUAAAGUCGAGGAUAUGGGCAGGUUAUAUCCGAACCAGAAGGCGAAUUAU | 220 | 29.2 |  | 
CUUUUGUGAGGAUAUCAGUAGUUAAUAAAUAAAAUUACUACUGAGAAGGCACAUGAGGAUCACCCAUGUUCCUC |  |  | 37.1 | 211
GGGCUGUCAGGAUAUGGGUCUGGGUCUGAAAGGGCUCGGGCUCAGAAGGGACAUGAGGAUCACCCAUGUGGCCC |  |  | 35.2 | 36.4
UCUCGACAUGAGGAUCACCCAUGUCAGGAUAUUGUGUUUGAGGUUUUUUACCUUUUGGCAAGAAGGGAUGUGUG |  |  | 27.5 | 28.9
UUUAUAAUAAGAUCAAUUAAUUAACAUGAGGAUCACCCAUGUGAGGAUAUCAGCUCGUGUAGAGCUGAGAAGGCACAAUAUAAG |  |  | 43.8 | 69.3
AGUGUGUUAGGAUAUCGGAUAUGCUGGAGGAGGUGGAUUUACGAGAAGGAACAUGAGGAUCACCCAUGUAGGAG |  |  | 37.1 | 35.6
AAUAUGUUGCAGAAGGCUAUAUUGUGGUAGUACCUCAUGACAUGAGGAUCACCCAUGUUUGUGUUGGAGGAUAUGCAAUAUAUU |  |  | 16.2 | 64.9
CAUCCACAUGAGGAUCACCCAUGUCAGGAUAUCUAUCAUAGCAUCGAAAGAUGCGGGUAGAGAAGGGACAAACC |  |  | 12.9 | 20.2
CGCUGAGCGGUGAGGAUAUCGUGUUCGAAAGAACGUGAGAAGGCACAUGAGGAUCACCCAUGUGAUCCUCAUCG |  |  | 17.1 | 28.1
UCACGGGAUUGAGGAUAUAUAUUAAUUUUUUUUAUAGAAGGCAAAAUGUUAGAUUAUUCACUAUACAUGAGGAUCACCCAUGUU |  |  |  | 22.7
GUCAGCUCGUGAGGAUAUAUAACACUGCUUCGGCAGUGUAUUAAGAUCACAUGAGGAUCACCCAUGUAGAAGGCACGAGCUGAU |  |  | 5.04 | 8.94
CAGCGCUGUUGAGAGGAUAUGCGGUGAUGGACAUGAGGAUCACCCAUGUUAGCGAUAGCAUUACGGUAGAAGGCUCUACAGCUGC | 18.5 | 12.3 |  | 
AACCUAUUACAGAAGGCCAGCUACAUGAGGAUCACCCAUGUCGAGUCAUGGAGGAUAUGUAGUAAUUUACUCACAGAUGAGUGC | 25.8 | 5.31 |  | 
GUCAGCUCGUGAGGAUAUACAUGUGCUGGAGACAGCACUAUUAAGAUCACAUGAGGAUCACCCAUGUAGAAGGCACGAGCUGAU |  |  | 50.4 | 620
AUAAUGGUAGGAUAUACAUGGAUAUACAUUCAUGUGGACCUACAUGAGGAUCACCCAUGUAGAAGGACCAUGAA |  |  | 33.9 | 28.6
CCGGAAUCCUAGGAUAUGCUAGACGAUAGUCUAGCAGAAGGAGGAACAUGAGGAUCACCCAUGUGUCCUACCGG |  |  | 17.2 | 22.1
AUUAUGACCGAGUUAUAGUUCCAAACAUGAGGAUCACCCAUGUAGGAUAUCAGCACGAUAAGUGCUGAGAAGGACAUCUCGGUC |  |  | 14.9 | 16.1
GGAUUACAUGAGGAUCACCCAUGUGAGGAUAUCGAUGUCCUCAGUCGAGUGCGGGACUCGAGAAGGCACUUGGA |  |  | 77 | 57.5
CGCUAAGAUGGGUCUAAUGGAGCAUAGGAUAUGCUUGUACAUGAGGAUCACCCAUGUAAUAUUGUGCAGAAGGGUGCAUUUGCG | 127 | 61.7 |  | 

Sequence | apparent Kd [1] [nM] | apparent Kd [2] [nM] | apparent Kd [3] [nM] | apparent Kd [4] [nM]
CCUGCACAUGAGGAUCACCCAUGUUAGGAUAUCUCGCCGUCGGCUUGCCGACGGUAUUAGAGAAGGGACAAGGG |  |  | 34.7 | 45.5
AUACUCAUGUAAGGAUAUGCAGCCGAAACGGCUGCAGAAGGUACUAUAAUACAUGAGGAUCACCCAUGUCAAAAUUAAAUAGUU | 185 | 31.7 |  | 
GCGAUUUUGUAGAAGGUACGUUAUAAGACAAUGUAAGGAUAUACUGACAUGAGGAUCACCCAUGUAUAAUUAGUUUACAGUCGC | 7.74 | 5.91 |  | 
UUAAUGUGAGGAUAUCAGGUGUGCUAGAGUACUGGUACAUCUGAGAAGGCACAUGAGGAUCACCCAUGUUCUUC |  |  | 36.9 | 110
GGUUGGCGAGGAUAUACAUGAGGAUCACCCAUGUGGUCCUGCGGUGGUGUCGCCCUUUGUAGAAGGCGCGGGUC |  |  | 59.1 | 56.6
AAGAAAGAAACGCAGGAUAUGCAAAACAAAACAUGAGGAUCACCCAUGUCAAACAAACAAACAAAGCAGAAGGGCGAAAGAAAGAA | 23.1 | 16.4 |  | 
AUGUAGUGCGAAGGAUAUGCGACUGCCUCGGCCGCAGAAGGUCGCACAUGAGGAUCACCCAUGUGCGGUGCAAAGAGUGGUUCU |  |  | 111 | 76.3
AAAAGACAUGAGGAUCACCCAUGUUAAAACGUAGGAGGAUAUGUAUGGAAAACAUGCUGUACAGAAGGCCUGUGUC | 17.3 | 17.1 |  | 
GCUAAGGGAGGAUAUACAUGAGGAUCACCCAUGUAGUCGCUGCGUUUCAUUAUCCAAGGUAGAAGGCCCAAAAU |  |  | 25.4 | 36
GCCUUAUCCGUCAGGAUAUACAGCCGCUAGUUGUUGUAGAAGGGACAUGAGGAUCACCCAUGUACGUACCAUUG |  |  | 20.3 | 30.7
UGUGCGUUGAUCUUCGAUCGGUGUACAUGAGGAUCACCCAUGUAGGAUAUUCAAAGACGCAGAUAGGAGAAGGACAUUGGUUUU |  |  | 16.8 | 20
CCACAUGAGGAUCACCCAUGUAGGAUAAAUCACGGCUUGGCACAGGAUAUACGGAGCGACGGAUCGUAGAAGGGUGCACUCGGC | 8.37 | 6.07 |  | 
AAGCCUCUUGUCAGGAUAUCUGUCGGUCCUCCAAGAGAGAAGGGACAUGAGGAUCACCCAUGUAAGCCCAGGGA |  |  | 16.1 | 27.9
UUUGGGAACUCUAUGGGCCGCUACAUGAGGAUCACCCAUGUGCAGGAUAUAGGCGUUACUACCACCUAGAAGGGCACAGAAUGA |  |  | 32.5 | 47.6
GGCGGGAAUGAGAAGGGUCACAUGAGGAUCACCCAUGUGCUCUUCGCCGUGACAGGAUAUCAUUGCCGUCAGGUUAGAUUUUUG |  |  | 8.42 | 24.7
GGGCCCGGAGGAUAUACAUGAGGAUCACCCAUGUAUGUGUGUGUUAUUGCGCGCGCGUGUAGAAGGCCGGGCCC |  |  | 19.9 | 80.2
AAGAAACAUGAGGAUCACCCAUGUGAGGAUAUGAAAAAGAAAAGAAAAGAAAGAAGAAUCAGAAGGCACAAAGC |  |  | 26 | 32.7
CCAGCGUGUGUGAGGAUAUGCUGGUCCUUGGAUCAGCAGAAGGCACAUGAGGAUCACCCAUGUGAGAACGUUGG |  |  | 23.1 | 105
ACAUGAGGAUCACCCAUGUGUACAUAGGAUAUUGAUGAUUAUGGUUUAAGAAAAGUAAUUGCCCACAAGAAGGAUGCCUCAUCU | 36.5 | 27.7 |  | 

Sequence | apparent Kd [1] [nM] | apparent Kd [2] [nM] | apparent Kd [3] [nM] | apparent Kd [4] [nM]
AGGCGACAUGAGGAUCACCCAUGUGAGGAUAUCGAACUCAACUGAGGAGAGAGUAAGGCGAGAAGGCACACAGU |  |  | 22.1 | 36.4
GUAGCUAUCGGAGGAUAUUCAUACCGGAAACGGACAUGAGGAUCACCCAUGUGUCGAAAGCCUUGGGAGAAGGUCGAUAGCUAC | 260 | 87.4 |  | 
CCGGAAAUGAAGGAUAUAGGUGUCGAUAGACACCUAGAAGGUCAUACAUGAGGAUCACCCAUGUGUCCUACCGG |  |  | 16.1 | 30.6
UUGUUGUAUGUAGGAUAUGCAUAUUGUUAUUAUGCAGAAGGACAUGAGGAUCACCCAUGUAUGUUAUUAUUAUGUGUUAUGUGU |  |  | 39.3 | 63.9
AAUGCCGUAGGAUAUAUAUGGCAGAUCGCACGUCCUGAAAGACAUGAGGAUCACCCAUGUAGAAGGGCGGAAAC |  |  | 14.7 | 17
CAGUACUGAGGAUAUACAUGAGGAUCACCCAUGUGUUCCAGCUAGGAAACUAGCAAAGGUAGAAGGCAGUACUG |  |  | 23.8 | 521
GGAGACCUCACAGGAUAUGCUGGACUUUGUCCAGCAGAAGGGUGAAAACAUGAGGAUCACCCAUGUAUGGUCUCCAAAUUUAAU | 183 | 13.7 |  | 
GGAGCGAGCACAGGAUAUAGGCUAAAGGCUAGUCUAGAAGGGUGGGAUCAGACAUGAGGAUCACCCAUGUGUGUUUUUGCUCCA | 86.3 | 686 |  | 
CUGUGGGCCAUAGGAUAUGCGCAGAAUUAGCAAGCAGAAGGGUGGAUCGUACAAUAAUAACUACAUGAGGAUCACCCAUGUGCU | 360 | 39.6 |  | 
AAUACAUGAGGAUCACCCAUGUGCAUUGUUUAAGAGGAAGCACAGGAUAUGCAGCCAAUCGGUUAGCAGAAGGGUGACUUCAAC | 85.2 | 81.6 |  | 
CAUACACAUGAGGAUCACCCAUGUGAGGAUAUGCGUACGUUGUCCGUAGGCGACGUGCGCAGAAGGCGCAAGGU |  |  | 63.3 | 81
GUGCCUUGGGAGAAGGUUAUAUGCAAAGCAUUUAAAGGAUAUUCAUACCGGAAACGGACAUGAGGAUCACCCAUGUGGCACAAA | 1280 | 128 |  | 
UCGUACAUUCGAGGAUAUCGGUGAUAAAUAAUACGAGAAGGCGAUUGUGGGCAUAACGCCUUAGACAUGAGGAUCACCCAUGUA | 75.6 | 51.5 |  | 
CAGCGCUGUCGAGAGGAUAUGCGGUGAUGGACAUGAGGAUCACCCAUGUUAGCGAUAGCAUUACGGUAGAAGGCUCUACAGCUGC | 239 | 14.2 |  | 
AACUGACAUGAGGAUCACCCAUGUCAGGAUAUGCUUCAUAAAAACAAACAAAAAUGAUGCAGAAGGGACAUGGA |  |  | 16.6 | 41.6
CACUCACAUGAGGAUCACCCAUGUCCUAGCAGGUCAGGAUAUAGCUCGGAUGCGUUGAGUCUAGAAGGGACAGGUU | 184 | 63.6 |  | 
GUGGAUAGACGCCCACGUGAGACAUGAGGAUCACCCAUGUACAGAAGGUGGAGCGUUAAUGGUGCCAAGGAUAUGUACAUAAGG |  |  |  | 5.11
GCACAUUUGUAAGGAUAUACAACAUGAGGAUCACCCAUGUGUUGGAAUUUAGUAGAAGGUACAGACAUGAGGAUCACUUUUGUA | 174 | 102 |  | 
